Measurements from different studies.
Lines come from different studies, so protocols differ.
Organism: Bacillus subtilis
Observed: microbial growth

`COc1ccc(NCc2ccc(Oc3ccccn3)cc2)cc1` has an MIC of > 6.24 µg/mL.
The MIC of `CCCCC[P+](/C=C(/c1ccccc1)c1cc(Cl)ccc1O)(CCCCC)CCCCC` is reported as ~2 µM (21 h).
The MIC of `CC1(C)CCC(C)(C)c2cc(C(=O)Nc3ccc(C(=O)O)cc3)ccc21` is reported as 50 to 100 µM (broth dilution; 24 h).
`COc1cccc(OC)c1C(=O)N[C@@H]1C(=O)N2[C@@H]1SC(C)(C)[C@@H]2C(=O)O` has an MIC of 0.625 µg/mL (broth dilution; 168).
`Cc1ccc(NCc2ccc(Oc3ccccn3)cc2)cc1` gave an MIC of 1.8 µg/mL.
`CN(C)[C@@H]1C(O)=C(C(N)=O)C(=O)[C@@]2(O)C(O)=C3C(=O)c4c(O)cccc4[C@@](C)(O)[C@H]3C[C@@H]12` gave an MIC of 2 µg/mL (ATCC6633).
With `O=C(O)CN1C(=O)/C(=C/c2ccc(-c3ccc(N(c4ccccc4)c4ccccc4)cc3)cc2)NC1=S` the MIC was 3.9 µg/mL (broth dilution; ATCC6633).
The MIC of `O=C(O)c1ccc(-n2cc(/C=N/Nc3cccc(Cl)c3)c(-c3cccc(F)c3)n2)cc1` is reported as 12.5 µg/mL (ATCC6623).
The MIC of `O=C(O)c1cn(C2CC2)c2cc(N3CCNCC3)c(F)cc2c1=O` is reported as 0.03 µg/mL (broth dilution; ATCC6633).
`CC1=NN(CNc2ccccn2)C(=O)C1=NNn1c(-c2ccccc2)nc2ccccc2c1=O` has an MIC of 55.2 µM (broth dilution; 24 h).
`CN[C@H](CC(C)C)C(=O)N[C@H]1C(=O)N[C@@H](CC(N)=O)C(=O)N[C@H]2C(=O)N[C@H]3C(=O)N[C@H](C(=O)N[C@H](C(=O)O)c4cc(O)cc(O)c4-c4cc3ccc4O)[C@H](O)c3ccc(c(Cl)c3)Oc3cc2cc(c3O[C@@H]2O[C@H](CO)[C@@H](O)[C@H](O)[C@H]2O[C@H]2C[C@](C)(N)[C@H](O)[C@H](C)O2)Oc2ccc(cc2Cl)[C@H]1O` has an MIC of 0.25 µg/mL (broth dilution; 168).
`O=C(O)c1cn(C2CC2)c2cc(N3CCNCC3)c(F)cc2c1=O` gave an MIC of 1.6 µg/mL.
With `CC1(C)S[C@@H]2[C@H](NC(=O)[C@H](N)c3ccccc3)C(=O)N2[C@H]1C(=O)O` the MIC was 0.13 µg/mL (broth dilution; BS01).
`O=C1NC(=S)S/C1=C\c1ccc(-c2ccc(N(c3ccccc3)c3ccccc3)cc2)cc1` gave an MIC of 1000 µg/mL (broth dilution; ATCC6633).
`CC1=NN(CNc2ccccc2[N+](=O)[O-])C(=O)C1=NNn1c(-c2ccccc2)nc2ccccc2c1=O` gave an MIC of 50.4 µM (broth dilution; 24 h).
The MIC of `O=C(O)CN1C(=O)/C(=C/c2c3ccccc3c(-c3ccc(N(c4ccccc4)c4ccccc4)cc3)c3ccccc23)NC1=S` is reported as > 1000 µg/mL (broth dilution; ATCC6633).
With `C[n+]1ccc(/C=C2\Sc3ccccc3N2CCCN2CCCCC2)c2ccccc21.[I-]` the MIC was 16 µg/mL (broth dilution; 168).
`O=C(O)c1ccc(-n2cc(/C=N/Nc3cccc(Cl)c3F)c(-c3cccc(F)c3)n2)cc1` has an MIC of 1.56 µg/mL (ATCC6623).
`CCC[P+](/C=C(/c1ccccc1)c1cc(Cl)ccc1O)(CCC)CCC` gave an MIC of > 40 µM (21 h).
`CCCCOC(=O)c1cc(O)c(O)c(O)c1` gave an MIC of > 200 µM (broth dilution; ATCC6633).
For `C/C=C(\C)c1cc(O)c(C)c(OC(=O)c2c(C)cc(O)c(Cl)c2O)c1`, the MIC was 4 µg/mL (broth dilution; BS01).
The MIC of `O=C(O)CN1C(=O)/C(=C/c2c3ccccc3c(-c3ccc(N(c4ccccc4)c4ccccc4)cc3)c3ccccc23)SC1=S` is reported as > 1000 µg/mL (broth dilution; ATCC6633).
The MIC of `CCCCCCCCCCCCOC(=O)c1cc(O)c(O)c(O)c1` is reported as 25 to 50 µM (broth dilution; ATCC6633).
With `CC1(C)S[C@@H]2[C@H](NC(=O)[C@H](N)c3ccccc3)C(=O)N2[C@H]1C(=O)O` the MIC was 32 µg/mL (broth dilution; 168).
`CN[C@H](CC(C)C)C(=O)N[C@H]1C(=O)N[C@@H](CC(N)=O)C(=O)N[C@H]2C(=O)N[C@H]3C(=O)N[C@H](C(=O)N[C@H](C(=O)O)c4cc(O)cc(O)c4-c4cc3ccc4O)[C@H](O)c3ccc(c(Cl)c3)Oc3cc2cc(c3O[C@@H]2O[C@H](CO)[C@@H](O)[C@H](O)[C@H]2O[C@H]2C[C@](C)(N)[C@H](O)[C@H](C)O2)Oc2ccc(cc2Cl)[C@H]1O` has an MIC of 0.24 µg/mL (broth dilution; ATCC6633).
`CCCCCCCC[P+](/C=C(/c1ccccc1)c1cc(Cl)ccc1O)(CCCCCCCC)CCCCCCCC` has an MIC of > 80 µM (21 h).
`O=C(O)c1ccc(-n2cc(/C=N/N(c3ccccc3)c3ccccc3)c(-c3cccc(F)c3)n2)cc1` has an MIC of 1.56 µg/mL (ATCC6623).
With `CNC(=O)c1cc(Oc2ccc(NC(=O)Nc3ccc(Cl)c(C(F)(F)F)c3)cc2)ccn1` the MIC was 5 µM (168).
The MIC of `O=C(O)c1ccc(-n2cc(/C=N/Nc3cc(F)ccc3F)c(-c3ccc(F)cc3)n2)cc1` is reported as 12.5 µg/mL (ATCC6623).
The MIC of `c1ccc(NCc2ccc(Oc3ccccn3)cc2)cc1` is reported as 1.6 µg/mL.
With `CCCCCC[P+](/C=C(/c1ccccc1)c1cc(Cl)ccc1OC)(CCCCCC)CCCCCC` the MIC was 2 µM (21 h).
The MIC of `O=C(O)c1ccc(-n2cc(/C=N/Nc3cccc(Br)c3)c(-c3cccc(F)c3)n2)cc1` is reported as 12.5 µg/mL (ATCC6623).
`Clc1ccc(NCc2ccc(Oc3ccccn3)cc2)cc1` gave an MIC of > 6.2 µg/mL.
`O=C(O)CN1C(=O)/C(=C/c2ccc(-c3ccc(N(c4ccccc4)c4ccccc4)cc3)c3ccccc23)SC1=S` has an MIC of 500 µg/mL (broth dilution; ATCC6633).
For `Cc1ccccc1NCc1ccc(Oc2ccccn2)cc1`, the MIC was 1.8 µg/mL.
For `CN[C@H](CC(C)C)C(=O)N[C@H]1C(=O)N[C@@H](CC(N)=O)C(=O)N[C@H]2C(=O)N[C@H]3C(=O)N[C@H](C(=O)N[C@H](C(=O)O)c4cc(O)cc(O)c4-c4cc3ccc4O)[C@H](O)c3ccc(c(Cl)c3)Oc3cc2cc(c3O[C@@H]2O[C@H](CO)[C@@H](O)[C@H](O)[C@H]2O[C@H]2C[C@](C)(N)[C@H](O)[C@H](C)O2)Oc2ccc(cc2Cl)[C@H]1O`, the MIC was 0.39 µg/mL (ATCC6623).
For `Brc1cccc(NCc2ccc(Oc3ccccn3)cc2)c1`, the MIC was > 6.2 µg/mL.
With `C[n+]1c(/C=C/c2c[nH]c3ccccc23)cc(/C=C2\Sc3ccccc3N2CCCN2CCCC2)c2ccccc21.[I-]` the MIC was 2 µg/mL (broth dilution; 168).
`CO[C@H]1O[C@H](COC(c2ccccc2)(c2ccccc2)c2ccccc2)[C@@H](OC(=O)c2ccc(C(C)(C)C)cc2)[C@H](OC(=O)c2ccc(C(C)(C)C)cc2)[C@H]1OC(=O)c1ccc(C(C)(C)C)cc1` has an MIC of 1.25 µg/mL (broth dilution).
`Cc1cc(/C=C2\Sc3ccccc3N2CCCN2CCC(C)CC2)c2ccccc2[n+]1C.[I-]` gave an MIC of 1 µg/mL (broth dilution; 168).
For `CC(=O)NCN1N=C(C)C(=NNn2c(-c3ccccc3)nc3ccccc3c2=O)C1=O`, the MIC was 59.9 µM (broth dilution; 24 h).
With `COc1cc(O)c2c(c1)/C=C/C[C@H](O)[C@H](O)C(=O)/C=C/C[C@H](C)OC2=O` the MIC was > 500 µg/mL.
For `O=C(O)c1ccc(-n2cc(/C=N/Nc3cccc(Cl)c3F)c(-c3ccc(F)cc3)n2)cc1`, the MIC was 3.12 µg/mL (ATCC6623).
With `CC1CCN(CCCN2/C(=C/c3cc[n+](C)c4ccccc34)Sc3ccccc32)CC1.[I-]` the MIC was 4 µg/mL (broth dilution; 168).
The MIC of `C/C=C(\C)c1cc(O)c(C)c(OC(=O)c2c(C)c(Cl)c(O)c(Cl)c2O)c1` is reported as 2 µg/mL (broth dilution; BS01).
With `CC1=NN(CNC(=O)c2ccccn2)C(=O)C1=NNn1c(-c2ccccc2)nc2ccccc2c1=O` the MIC was 104 µM (broth dilution; 24 h).
With `O=C(O)c1ccc(-n2cc(/C=N/Nc3cccc(Br)c3)c(-c3ccc(F)cc3)n2)cc1` the MIC was 12.5 µg/mL (ATCC6623).
